In ChEMBL document CHEMBL5344437, “Novel Drug Screening Assay for Acanthamoeba castellanii and the Anti-Amoebic Effect of Carbonic Anhydrase Inhibitors” (J Med Chem, 2024):
Active and inactive are the calls of the source. No cut-off for these calls is given here.

Columns and labels:
Format in all cases: functional, organism-based
Acanthamoeba castellanii [1] = test: Anti-amoebic activity against Acanthamoeba castellanii ATCC 30010 trophozoites assessed as reduction in amoebic growth at 100 nM incubated for 24 to 72 hrs by crystal violet staining based assay; conditions: time 24-72 hrs
Summary of the method: (§1)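 Trophozoites scraped from an axenic PYG culture at +25 °C were plated at 1000 cells per well with an inhibitor dilution series in PYG medium, with a separate plate for each time point (24, 48, 72 h). Cells were fixed with methanol, stained with 0.1% crystal violet, dissolved in 10% acetic acid and read at 590 nm. Two experiments, 6–15 wells per concentration; unpaired t-test versus control at 72 h.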

Acanthamoeba castellanii [2] = test: Anti-amoebic activity against Acanthamoeba castellanii ATCC 30010 cyst assessed as reduction in cyst survival at […] incubated for 24 to 72 hrs by crystal violet staining based assay; conditions: time 24-72 hrs
Summary of the method: (§2)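 Cyst survival: after 24, 48 or 72 h of inhibitor exposure of 1000 cells per well in PYG, the medium-inhibitor solution was moved to a new plate and topped up with fresh medium. It was then incubated 5 days at +25 °C so cysts could excyst. Wells were fixed with methanol, stained with 0.1% crystal violet, eluted with 10% acetic acid and read at 590 nm. Unpaired t-test versus control at 72 h.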

Acanthamoeba castellanii [3] = test: Anti-amoebic activity against Acanthamoeba castellanii ATCC 30010 cyst assessed as inhibition of excystation at 10 uM incubated for 72 hrs by crystal violet staining based assay
Acanthamoeba castellanii [4] = test: Anti-amoebic activity against Acanthamoeba castellanii ATCC 30010 trophozoites assessed as reduction in amoebic growth at 15.6 uM incubated for 24 to 72 hrs by crystal violet staining based assay; conditions: time 24-72 hrs; summary of the method: as §1
Acanthamoeba castellanii [5] = test: Anti-amoebic activity against Acanthamoeba castellanii ATCC 30010 cyst assessed as reduction in cyst survival at 7.81 to 250 uM incubated for 24 to 72 hrs by crystal violet staining based assay; conditions: dose 7.81-250 µM, time 24-72 hrs; summary of the method: as §2
Acanthamoeba castellanii [6] = test: Anti-amoebic activity against Acanthamoeba castellanii ATCC 30010 cyst assessed as reduction in cyst survival at >= 500 uM incubated for 24 to 72 hrs by crystal violet staining based assay; conditions: time 24-72 hrs; summary of the method: as §2
Acanthamoeba castellanii [7] = test: Anti-amoebic activity against Acanthamoeba castellanii ATCC 30010 cyst assessed as inhibition of excystation at >= 62.5 uM incubated for 72 hrs by crystal violet staining based assay
Acanthamoeba castellanii [8] = test: Anti-amoebic activity against Acanthamoeba castellanii ATCC 30010 trophozoites assessed as reduction in amoebic growth at 938 nM incubated for 24 to 72 hrs by crystal violet staining based assay; conditions: time 24-72 hrs; summary of the method: as §1
Acanthamoeba castellanii [9] = test: Anti-amoebic activity against Acanthamoeba castellanii ATCC 30010 cyst assessed as reduction in cyst survival at 9.38 uM incubated for 24 to 72 hrs by crystal violet staining based assay; conditions: time 24-72 hrs; summary of the method: as §2
Acanthamoeba castellanii [10] = test: Anti-amoebic activity against Acanthamoeba castellanii ATCC 30010 cyst assessed as inhibition of excystation at 188 nM incubated for 72 hrs by crystal violet staining based assay
Acanthamoeba castellanii [11] = test: Anti-amoebic activity against Acanthamoeba castellanii ATCC 30010 trophozoites assessed as reduction in amoebic growth at 100 uM incubated for 24 to 72 hrs by crystal violet staining based assay; conditions: time 24-72 hrs
Summary of the method: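 Trophozoites scraped from steady-state PYG culture, 1000 cells per well in inhibitor-containing PYG, +25 °C, separate plates read at 24, 48, 72 h. Methanol fix, 0.1% crystal violet, 10% acetic acid elution, A590. Two experiments, ≥3 wells each. Unpaired t-test vs drug-free control at 72 h.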

Acanthamoeba castellanii [12] = test: Anti-amoebic activity against Acanthamoeba castellanii ATCC 30010 cyst assessed as reduction in cyst survival at 1 mM incubated for 24 to 72 hrs by crystal violet staining based assay; conditions: time 24-72 hrs
Summary of the method: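 Scraped PYG-grown cells, 1000 per well, exposed 24, 48 or 72 h at +25 °C. Medium-inhibitor solution then moved to new plates, topped with fresh medium, and held 5 days at +25 °C to allow excystation. Methanol fix, 0.1% crystal violet, 10% acetic acid, A590. Unpaired t-test vs control at 72 h.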

Acanthamoeba castellanii [13] = test: Anti-amoebic activity against Acanthamoeba castellanii ATCC 30010 cyst assessed as inhibition of excystation at 100 uM incubated for 72 hrs by crystal violet staining based assay
Summary of the method: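 Axenic culture in PYG medium at +25 °C, grown past peak density to induce encystment; 1000 cysts per well added to inhibitor diluted in PYG, incubated 72 h at +25 °C. Methanol fix, 0.1% crystal violet stain (remaining cysts washed off), dissolve in 10% acetic acid, absorbance 590 nm. Unpaired t-test vs drug-free control; 6 replicates.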

Acanthamoeba castellanii [14] = test: Anti-amoebic activity against Acanthamoeba castellanii ATCC 30010 trophozoites assessed as reduction in amoebic growth at 1 to 100 nM incubated for 24 to 72 hrs by crystal violet staining based assay; conditions: dose 1-100 nM, time 24-72 hrs; summary of the method: as §1
Acanthamoeba castellanii [15] = test: Anti-amoebic activity against Acanthamoeba castellanii ATCC 30010 trophozoites assessed as reduction in amoebic growth at 1 to 100 uM incubated for 24 to 72 hrs by crystal violet staining based assay; conditions: dose 1-100 µM, time 24-72 hrs; summary of the method: as §1
Acanthamoeba castellanii [16] = test: Anti-amoebic activity against Acanthamoeba castellanii ATCC 30010 cyst assessed as inhibition of excystation at >= 10 uM incubated for 72 hrs by crystal violet staining based assay

## CCN[C@H]1C[C@H](C)S(=O)(=O)c2sc(S(N)(=O)=O)cc21
Acanthamoeba castellanii [1]
  Activity: Active
Acanthamoeba castellanii [2]
  Activity: Active
Acanthamoeba castellanii [3]
  Activity: Active

## NN1CCN(NC(=S)S)CC1
Acanthamoeba castellanii [4]
  Activity: Active
Acanthamoeba castellanii [5]
  Activity: inactive
Acanthamoeba castellanii [6]
  Activity: Active
Acanthamoeba castellanii [7]
  Activity: Active

## CCOc1ccc2nc(S(N)(=O)=O)sc2c1
Acanthamoeba castellanii [8]
  Activity: Active
Acanthamoeba castellanii [9]
  Activity: Active
Acanthamoeba castellanii [10]
  Activity: Active

## CC(=O)Nc1nnc(S(N)(=O)=O)s1
Acanthamoeba castellanii [11]
  Activity: Active
Acanthamoeba castellanii [12]
  Activity: Active
Acanthamoeba castellanii [13]
  Activity: Active

## CCN[C@H]1CN(CCCOC)S(=O)(=O)c2sc(S(N)(=O)=O)cc21
Acanthamoeba castellanii [14]
  Activity: inactive
Acanthamoeba castellanii [15]
  Activity: inactive
Acanthamoeba castellanii [16]
  Activity: Active
